Test results from PMC3673019 (Biochemistry, 2012).
Entries after “also recorded” stand apart in the source; their conditions may differ. Like-named read-outs stand apart in the source and are kept apart here.

How the values were obtained:
eEF-2K [1] = molecular target: T1, eEF-2K (Homo sapiens, UniProt O00418); assay type: biochemical
[2] = tested on: MDA-MB-231 breast cancer cells; assay: Western blot of phospho-eEF2; assay type: cell-based; conditions: 4 µM NH125, 0–12 h
[3] = tested on: eEF2 phosphorylation in the hippocampus; conditions: 5 mg/kg, 30 minutes, mice; cited from earlier work
A549 lung cancer cells = assay: Western blot of phospho-eEF2; assay type: cell-based; conditions: 4 µM NH125, 0–12 h
cancer cell lines = conditions: read-out: EC50, decrease of viability; a number of cancer cell lines; cited from earlier work
eEF-2K [4] = molecular target: T1, eEF-2K; assay: Dose-response inhibition of Pep-S phosphorylation by NH125; assay type: biochemical; conditions: in the presence of 0.1% triton X-100
eEF-2K [5] = molecular target: T1, eEF-2K; assay: Phosphorylation of wheat germ EF2 by eEF-2K in vitro; assay type: biochemical
HEK-293T cells = assay: Western blot of phospho-eEF2; assay type: cell-based; conditions: 4 µM NH125, 0–12 h
[6] = tested on: H1299, PC3, HeLa, H460 and C6 cell lines; conditions: NH125 for 6 hours; cited from earlier work
GST-eEF-2K = conditions: in vitro kinase assay; cited from earlier work
ERK2 = ERK2 (Homo sapiens, UniProt P28482); assay: Dose-response inhibition assay against ERK2; assay type: biochemical
Procedure, shortened: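 Radiometric kinase assay: 2 nM ERK2, 500 µM [γ-32P]-ATP, 20 µM Ets1 substrate, test compound 0–500 µM. IC50 and Hill coefficient came from a dose-response equation fit.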

TRPM7 = molecular target: T2, TRPM7 (Homo sapiens, UniProt Q96QT4); assay: Dose-response inhibition assay against TRPM7; assay type: biochemical; conditions: 25 nM TRPM7, 500 µM ATP (data not shown)
T2 sequence (Q96QT4 1551-1830): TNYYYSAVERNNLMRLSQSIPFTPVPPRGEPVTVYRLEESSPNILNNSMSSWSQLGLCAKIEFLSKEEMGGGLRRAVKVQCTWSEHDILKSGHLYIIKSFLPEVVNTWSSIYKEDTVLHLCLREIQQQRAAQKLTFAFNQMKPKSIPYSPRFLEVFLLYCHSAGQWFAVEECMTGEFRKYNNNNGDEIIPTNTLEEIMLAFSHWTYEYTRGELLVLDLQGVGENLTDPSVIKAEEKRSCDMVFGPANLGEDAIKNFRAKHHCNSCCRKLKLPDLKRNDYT

C6 glioma cells = conditions: 1 µM NH125, 12 hours; cited from earlier work
[7] = tested on: human microvascular endothelial cells (HMVECs); conditions: 200 nM NH125, 2 hour pre-incubation; cited from earlier work
eEF-2K [8] = conditions: cited from earlier work
[9] = cited from earlier work
[10] = varied ATP 12.5–125 µM, fixed Pep-S 50 µM

T1 sequence (O00418 whole entry): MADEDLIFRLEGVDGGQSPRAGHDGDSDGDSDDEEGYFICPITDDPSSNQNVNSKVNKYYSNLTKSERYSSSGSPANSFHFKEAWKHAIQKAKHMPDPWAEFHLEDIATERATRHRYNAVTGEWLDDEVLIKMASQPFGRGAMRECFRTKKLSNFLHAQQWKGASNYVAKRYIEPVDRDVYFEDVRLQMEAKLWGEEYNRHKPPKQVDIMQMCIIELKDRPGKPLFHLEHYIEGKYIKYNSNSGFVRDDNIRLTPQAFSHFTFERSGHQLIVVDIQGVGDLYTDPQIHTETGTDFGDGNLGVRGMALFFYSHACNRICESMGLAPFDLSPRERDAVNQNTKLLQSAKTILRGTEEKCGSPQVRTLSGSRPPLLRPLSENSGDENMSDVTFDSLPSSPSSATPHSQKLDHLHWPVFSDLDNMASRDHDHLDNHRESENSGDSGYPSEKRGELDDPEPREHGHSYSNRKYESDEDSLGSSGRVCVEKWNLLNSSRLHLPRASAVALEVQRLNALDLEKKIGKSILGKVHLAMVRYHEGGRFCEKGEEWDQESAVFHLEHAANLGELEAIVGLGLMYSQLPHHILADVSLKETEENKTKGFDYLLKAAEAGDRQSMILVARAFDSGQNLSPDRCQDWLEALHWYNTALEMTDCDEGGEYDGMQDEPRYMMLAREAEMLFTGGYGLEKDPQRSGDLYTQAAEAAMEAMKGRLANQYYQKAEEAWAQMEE
ERK2, sequence (P28482 whole entry, species assumed): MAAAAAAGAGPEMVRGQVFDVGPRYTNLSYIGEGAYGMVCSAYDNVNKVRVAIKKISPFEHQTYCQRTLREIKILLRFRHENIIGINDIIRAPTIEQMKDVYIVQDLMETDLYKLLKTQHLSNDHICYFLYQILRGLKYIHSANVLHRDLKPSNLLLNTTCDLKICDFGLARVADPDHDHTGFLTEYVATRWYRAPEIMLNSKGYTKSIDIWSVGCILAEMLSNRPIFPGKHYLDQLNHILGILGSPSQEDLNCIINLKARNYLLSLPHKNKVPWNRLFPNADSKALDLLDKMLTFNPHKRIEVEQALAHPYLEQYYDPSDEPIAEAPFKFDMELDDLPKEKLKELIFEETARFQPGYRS

Nc1ncnc2c1ncn2[C@@H]1O[C@H](COP(=O)(O)OP(=O)(O)O)[C@@H](O)[C@H]1O [ADP, adenosine diphosphate]
Mechanism of inhibition (eEF-2K [1]; [10]): Competitive ^d | Mechanism of inhibition (eEF-2K [1]; varied Pep-S, fixed ATP 50 µM): Mixed ^g

Nc1ncnc2c1ncn2[C@@H]1O[C@H](COP(=O)(O)OP(=O)(O)OP(=O)(O)O)[C@@H](O)[C@H]1O [ATP, adenosine triphosphate]
Kd (eEF-2K [1]): 16.2 ± 6.9 µM

CCCCCCCCCCCCCCCC[n+]1ccn(Cc2ccccc2)c1C.[I-] [NH125, 1-benzyl-3-cetyl-2-methylimidazolium iodide]
levels of eEF-2K and eEF-2 [2]: increase | phospho-eEF2 (Thr-56) level ([2]; versus DMSO): No sign of decrease; also recorded: increased; also recorded: no inhibition was observed; also recorded: did not inhibit | eEF2 phosphorylation in the hippocampus [3]: observable decrease | levels of eEF-2K and eEF-2 (A549 lung cancer cells): increase | phospho-eEF2 (Thr-56) level (A549 lung cancer cells; versus DMSO): No sign of decrease; also recorded: increased; also recorded: no inhibition was observed; also recorded: did not inhibit | EC50 (cancer cell lines): 1 to 5 µM | Hill coefficient (eEF-2K [4]): 1.0 ± 0.28 | effect on the rate of phosphorylation of wheat germ eEF2 (eEF-2K [5]; NH125 0–5 µM, 1 µM eEF2, 7.5 µM ATP, 10 nM eEF-2K): no detectable effect; also recorded: failed to inhibit | effect on phosphorylation of wheat germ eEF2 (eEF-2K [5]; NH125 12.5 – 50 µM (Figure S3)): inhibition is observed | levels of eEF-2K and eEF-2 (HEK-293T cells): increase | phospho-eEF2 (Thr-56) level (HEK-293T cells; versus DMSO): No sign of decrease; also recorded: increased; also recorded: no inhibition was observed; also recorded: did not inhibit | phosphorylation of eEF-2 [6]: induction; also recorded: induce phosphorylation | IC50 (GST-eEF-2K): 0.06 µM | IC50 (ERK2): 70 µM | Hill coefficient (ERK2; 2 nM ERK2, 500 µM ATP (data not shown)): 3.6 | Hill coefficient (TRPM7): 1.6 | phosphorylation of eEF2 (C6 glioma cells): strongly inhibits | resveratrol-induced eEF2 phosphorylation [7]: inhibition

CC(=O)c1c(O)c(C)c(O)c(Cc2c(O)c3c(c(C(=O)/C=C/c4ccccc4)c2O)OC(C)(C)C=C3)c1O [Rottlerin, rottlerin]
kinase selectivity (eEF-2K [8]): nonspecific inhibitor of multiple protein kinases

O=C1OC(c2cc(I)c(O)c(I)c2)(c2c(I)cc(O)cc2I)c2ccccc21 (stereo not shown) [tetraiodophenolphthalein]
diameter of aggregates [9]: approximately 150 nm

Ac-RKKYKFNEDAERRRFL-NH2 [Pep-I]
Mechanism of inhibition (eEF-2K [1]; [10]): Mixed ^g | Mechanism of inhibition (eEF-2K [1]; varied Pep-S, fixed ATP 50 µM): Competitive ^d
